Experimental data reported in ChEMBL document CHEMBL1671779, “In vivo trypanosomicidal activity of imidazole- or pyrazole-based benzo[g]phthalazine derivatives against acute and chronic phases of Chagas disease” (J Med Chem, 2011).
Active and inactive are the calls of the source.

Columns and labels:
[1] = system: Trypanosoma cruzi; assay: Antitrypanosomal activity against epimastigote of Trypanosoma cruzi Maracay after 72 hrs; format: functional, organism-based
Method in brief: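 Maracay strain epimastigotes in exponential phase, obtained in NNN medium with MEM and 20% inactivated FBS and then kept in monophasic MTL culture. Seeded at 2 × 10^6 parasites/mL with 1, 10, 25, 50 or 100 μM compound (0.01% DMSO). Parasites counted by Neubauer hemocytometer at 72 h; IC50 derived.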

[2] = system: Vero; assay: Cytotoxicity against african green monkey Vero cells after 72 hrs by trypan blue assay; format: cell-based; conditions: Chlorocebus sabaeus
Method in brief: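 Vero cells in MEM with 10% inactivated FCS, pH 7.2, 37 °C, 5% CO2. Seeded at 1 × 10^5 cells/mL and grown 2 days, then exposed 72 h to 1, 10, 25, 50 or 100 μM. Viability scored by trypan blue (0.1%) relative to control; IC50 obtained by linear regression.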

[3] = system: Trypanosoma cruzi; assay: Antitrypanosomal activity against Trypanosoma cruzi infected in african green monkey Vero cells assessed as reduction of parasite infection rate at IC25 after 10 days; format: functional; set-up: scale not given: the % may be the effect or the level left
Method in brief: (§1)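 Vero cells seeded at 1 × 10^5 cells/well on coverslips and grown 2 days in MEM at 37 °C, 5% CO2. Infected with metacyclic forms at 10:1, obtained by culture in modified Grace's medium at 28 °C for 12 days. Drug present 6 h, then removed by washing; cultures grown 10 days with medium renewed every 48 h. Methanol-fixed, Giemsa-stained; >100 host cells counted; means of four determinations.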

[4] = system: Trypanosoma cruzi; assay: Antitrypanosomal activity against Trypanosoma cruzi infected in african green monkey Vero cells assessed as reduction of amastigote number per infected cell at IC25 after 10 days relative to control; format: functional; set-up: scale not given: the % may be the effect or the level left; method in brief: as §1
[5] = system: Trypanosoma cruzi; assay: Antitrypanosomal activity against Trypanosoma cruzi infected in african green monkey Vero cells assessed as reduction of trypomastigote number per infected cell at IC25 after 10 days relative to control; format: functional; set-up: scale not given: the % may be the effect or the level left
[6] = system: Trypanosoma cruzi; assay: Antitrypanosomal activity against trypomastigote of Trypanosoma cruzi infected in BALB/c mouse assessed as increase of host survival at 1 mg/kg, ip for 5 days administered 7 days after infection; format: functional
Method in brief: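 Female BALB/c mice (6-8 weeks, 25-30 g) in groups of five were infected intraperitoneally with T. cruzi metacyclic forms, with circulating parasites confirmed on day 5 by microhematocrit. They were dosed intraperitoneally at 1 mg/kg/day for five consecutive days (days 7-12 post-infection) and compared with infected untreated and uninfected controls. Deaths were recorded every two days.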

[7] = system: Trypanosoma cruzi; assay: Antitrypanosomal activity against trypomastigote of Trypanosoma cruzi infected in BALB/c mouse assessed as reduction of parasitemia at 1 mg/kg, ip for 5 days measured after 40 days postinfection; format: functional, organism-based; set-up: dose 1 mg/kg
Method in brief: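 Female BALB/c mice (6–8 weeks, 25–30 g), groups of five, infected ip with 3 × 10^3 metacyclic forms. Dosed 1 mg/kg/day ip for days 7–12 post-infection. Tail blood (5 μL) diluted 1:15 in citrate/lysis buffer pH 7.2; parasites counted in Neubauer chamber; deaths recorded every two days.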

[8] = system: Trypanosoma cruzi; assay: Antitrypanosomal activity against trypomastigote of Trypanosoma cruzi infected in BALB/c mouse assessed as reduction of anti-Trypanosoma cruzi antibody level at 1 mg/kg, ip qd for 5 days measured after 120 days postinfection by ELISA; format: functional; conditions: route intraperitoneal
Method in brief: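 Female BALB/c mice (6–8 weeks, 25–30 g; groups of four for serology) infected ip with 3 × 10^3 metacyclic forms. Dosed 1 mg/kg/day ip for five consecutive days, days 7–12 post-infection. Sera diluted 1:100 tested by ELISA against soluble T. cruzi epimastigote Fe-SOD antigen at days 40 and 120. Read at 490 nm; cutoff is negative-control mean + 3 SD.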

[9] = Inhibition of Trypanosoma cruzi iron superoxide dismutase assessed as inhibition of NADPH reduction
Method in brief: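 Maracay epimastigotes sonicated in sucrose/Tris/EDTA buffer, pH 7.8. Clarified supernatant taken through 35–85% ammonium sulfate cut, then desalted into 20 mM phosphate pH 7.8 with 1 mM EDTA. Activity measured by NAD(P)H oxidation; 1 U gives 50% inhibition of the rate. Compounds at 1, 10, 25, 50, 100 μM. IC50 by linear regression; five determinations; Newman-Keuls test.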

[10] = system: Trypanosoma cruzi; assay: Antitrypanosomal activity against epimastigotes of Trypanosoma cruzi assessed as change in ultrastructural morphological changes at IC25 concentration after 72 hrs by transmission electron microscopy; format: functional, organism-based
Method in brief: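 Epimastigotes at 5 × 10^6 cells/mL cultured with drug at IC25 for 72 h. Pelleted at 400g, washed in PBS, then fixed in 2% formaldehyde-glutaraldehyde in 0.05 M cacodylate pH 7.4 for 2 h at 4 °C before transmission electron microscopy.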

[11] = system: Mus musculus; assay: Toxicity in BALB/c mouse assessed as mortality at 5 mg/kg, ip; format: organism-based; set-up: dose 5 mg/kg, route intraperitoneal; conditions: in vivo
[12] = biological target: Superoxide dismutase [Cu-Zn] (Homo sapiens, UniProt P00441); assay: Inhibition of human Cu-Zn superoxide dismutase assessed as inhibition of NADPH reduction
Method in brief: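 Human erythrocyte CuZn-SOD, purchased, assayed by NAD(P)H oxidation; 1 U gives 50% inhibition of the rate. Compounds at 1, 10, 25, 50, 100 μM. IC50 by linear regression; five determinations; Newman-Keuls test.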

[13] = system: Trypanosoma cruzi; assay: Effect on metabolic excretion in epimastigotes of Trypanosoma cruzi assessed as L-alanine excretion level at IC25 concentration after 72 hrs by nuclear magnetic resonance spectroscopy analysis; format: ADME, organism-based
Method in brief: (§2)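 Epimastigote cultures started at 5 × 10^5 cells/mL and given drug at IC25, 72 h at 28 °C. Excreted metabolites assessed by 1H NMR of spent medium, compared with cell-free medium.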

[14] = system: Trypanosoma cruzi; assay: Effect on metabolic excretion in epimastigotes of Trypanosoma cruzi assessed as acetate excretion level at IC25 concentration after 72 hrs by nuclear magnetic resonance spectroscopy analysis; format: ADME, organism-based; method in brief: as §2
[15] = system: Trypanosoma cruzi; assay: Effect on metabolic excretion in epimastigotes of Trypanosoma cruzi assessed as succinate excretion level at IC25 concentration after 72 hrs by nuclear magnetic resonance spectroscopy analysis; format: ADME, organism-based; method in brief: as §2
[16] = system: Mus musculus; assay: Toxicity in Trypanosoma cruzi infected BALB/c mouse assessed as lymphocytic infiltration at 5 mg/kg, ip administered 90 days after postinfection by conventional light microscopic analysis; format: organism-based; set-up: dose 5 mg/kg, route intraperitoneal; conditions: in vivo, 2160 h
Method in brief: (§3)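 Livers of infected mice dosed at 5 mg/kg, examined at 90 days post-infection. Paraffin sections 4–5 μm, stained with Giemsa, H&E and Masson's trichrome. Slides coded for blinded light microscopy, ≥30 fields per slide. Alterations scored 0–5.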

[17] = system: Mus musculus; assay: Toxicity in Trypanosoma cruzi infected BALB/c mouse assessed as hepatic destruction at 5 mg/kg, ip administered 90 days after postinfection by conventional light microscopic analysis; format: organism-based; set-up: dose 5 mg/kg, route intraperitoneal; conditions: in vivo, 2160 h; method in brief: as §3
[18] = Selectivity index, ratio of IC50 for african green monkey Vero cells to IC50 for epimastigote of Trypanosoma cruzi Maracay; format: toxicity, cell-based; conditions: read-out: Selectivity Index
[19] = system: Trypanosoma cruzi; assay: Effect on metabolic excretion in epimastigotes of Trypanosoma cruzi assessed as lactate excretion level at IC25 concentration after 72 hrs by nuclear magnetic resonance spectroscopy analysis; format: ADME, organism-based; method in brief: as §2
[20] = system: Trypanosoma cruzi; assay: Effect on metabolic excretion in epimastigotes of Trypanosoma cruzi assessed as malate excretion level at IC25 concentration after 72 hrs by nuclear magnetic resonance spectroscopy analysis; format: ADME, organism-based
[21] = system: Mus musculus; assay: Toxicity in Trypanosoma cruzi infected BALB/c mouse assessed as lymphocytic infiltration in portal tracts at 5 mg/kg, ip administered 90 days after postinfection by conventional light microscopic analysis; format: organism-based; set-up: dose 5 mg/kg, route intraperitoneal; conditions: in vivo, 2160 h; method in brief: as §3
[22] = system: Mus musculus; assay: Toxicity in Trypanosoma cruzi infected BALB/c mouse assessed as small interstitial hemorrhage at 5 mg/kg, ip administered 90 days after postinfection by conventional light microscopic analysis; format: organism-based; set-up: dose 5 mg/kg, route intraperitoneal; conditions: in vivo, 2160 h; method in brief: as §3

Sequence of Superoxide dismutase [Cu-Zn] (P00441 whole entry): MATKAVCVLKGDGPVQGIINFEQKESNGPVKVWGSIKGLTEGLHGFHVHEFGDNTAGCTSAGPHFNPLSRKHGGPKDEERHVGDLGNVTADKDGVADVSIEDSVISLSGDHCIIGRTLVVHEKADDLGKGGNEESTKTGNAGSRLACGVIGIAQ

| Compound | Activity [3] [%] | Activity [4] [%] | Activity [5] [%] | Activity [6] | Activity [7] | deltaA [8] [absorbance units] | IC50 [9] [µM] | Activity [10] | Activity [11] | IC50 [12] [µM] | Activity [13] [%] | Activity [14] [%] | Activity [15] [%] | also measured |
| --- | --- | --- | --- | --- | --- | --- | --- | --- | --- | --- | --- | --- | --- | --- |
| c1ccc2cc3c(Nc4cc[nH]n4)nnc(Nc4cc[nH]n4)c3cc2c1 [1,4-BIS(3'-PYRAZOLYLAMINO)BENZO[G]PHTHALAZINE] | 63 | 40 | 53 | Active | Active | 0.138 | 22.9 | Active |  |  |  |  |  | IC50 [1]: 32.8 µM; IC50 [2]: 98.3 µM |
| Clc1nnc(NCCc2c[nH]cn2)c2cc3ccccc3cc12 |  |  |  | Active | Active | -0.076 | 9.4 | Active | Non-toxic | 787 | 22 | -18 | -37 | Activity [16]: Toxic; Activity [17]: Toxic |
| c1ccc2cc3c(Nc4ccn[nH]4)nnc(Nc4ccn[nH]4)c3cc2c1 [1,4-BIS(3'-PYRAZOLYLAMINO)BENZO[G]PHTHALAZINE] |  |  |  |  |  |  |  |  | Non-toxic | 96.6 |  |  | -24 | selectivity ratio [18]: 2.99; Activity [19]: -55%; Activity [20]: 100% |
| O=C(Cn1ccnc1[N+](=O)[O-])NCc1ccccc1 [BENZNIDAZOLE] | 39 | 15 | 43 |  |  | 0.11 |  |  |  |  |  |  |  | Activity ([6]; route intraperitoneal): 80% |
| Clc1nnc(Nc2cc[nH]n2)c2cc3ccccc3cc12 | 68 | 56 | 63 | Active | Active | -0.228 | 17.2 | Active | Non-toxic | 103 |  | -36 | 27 | IC50 [1]: 17.5 µM; IC50 [2]: 133 µM; selectivity ratio [18]: 7.58; Activity [19]: -61%; Activity [21]: Toxic; Activity [22]: Toxic |
| c1ccc2cc3c(NCCc4c[nH]cn4)nnc(NCCc4c[nH]cn4)c3cc2c1 |  |  |  | Active | Active | 0.044 | 29.6 | Active |  |  |  |  |  |  |
| c1ccc2cc3c(NCCc4cnc[nH]4)nnc(NCCc4cnc[nH]4)c3cc2c1 |  |  |  |  |  |  |  |  | Non-toxic | 366 | 35 | -30 | -39 |  |
| Clc1nnc(NCCCn2ccnc2)c2cc3ccccc3cc12 |  |  |  | Active | Active | -0.151 | 1.3 | Active | Non-toxic | 129 | 61 | -26 | -49 |  |
| c1ccc2cc3c(NCCCn4ccnc4)nnc(NCCCn4ccnc4)c3cc2c1 |  |  |  | Active | Active | 0.266 | 28.3 |  | Non-toxic | 67.9 | 43 | -22 | -27 |  |
